We go through 14 compounds from ChEMBL document CHEMBL3769381 (J Med Chem, 2016).

In experiment [1] the target is T1, Adenosine receptor A2a (Homo sapiens, UniProt P29274).
Experiment [2] has as its target T2, Adenosine receptor A1 (Homo sapiens, UniProt P30542).
T2 sequence (P30542 whole entry): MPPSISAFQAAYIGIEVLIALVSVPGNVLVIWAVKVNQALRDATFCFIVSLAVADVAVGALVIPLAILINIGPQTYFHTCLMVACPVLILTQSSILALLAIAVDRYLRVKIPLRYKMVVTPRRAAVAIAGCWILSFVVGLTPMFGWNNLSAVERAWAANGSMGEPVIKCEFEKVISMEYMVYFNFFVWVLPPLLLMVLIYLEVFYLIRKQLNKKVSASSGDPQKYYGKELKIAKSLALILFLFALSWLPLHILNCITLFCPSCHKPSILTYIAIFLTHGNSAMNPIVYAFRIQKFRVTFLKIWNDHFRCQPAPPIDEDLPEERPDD
The experiment can be described thus: Agonist activity at human Adenosine A1 receptor expressed in yeast cells coexpressed with chimeric GPA1/Galphai1 after 16 hrs by beta galactosidase reporter gene assay. The format is cell-based. For orientation: A reporter such as luciferase makes a cellular process visible.

The target in experiment [3] is T2, Adenosine receptor A1. Description: Agonist activity at human Adenosine A1 receptor transfected in CHO-K1 cells assessed as inhibition of forskolin-stimulated cAMP production after 30 mins by multimode microplate reader analysis. The format is functional, cell-based. Background: cAMP levels reflect the balance of adenylyl cyclase and phosphodiesterase activity.

The target in experiment [4] is T3, Adenosine receptor A1 (Homo sapiens) (UniProt P30542).
T3 sequence (whole entry): T2 sequence (P30542 whole entry)

The target of experiment [5] is T4, Adenosine receptor A2b (Homo sapiens) (UniProt P29275).
T4 sequence (whole entry): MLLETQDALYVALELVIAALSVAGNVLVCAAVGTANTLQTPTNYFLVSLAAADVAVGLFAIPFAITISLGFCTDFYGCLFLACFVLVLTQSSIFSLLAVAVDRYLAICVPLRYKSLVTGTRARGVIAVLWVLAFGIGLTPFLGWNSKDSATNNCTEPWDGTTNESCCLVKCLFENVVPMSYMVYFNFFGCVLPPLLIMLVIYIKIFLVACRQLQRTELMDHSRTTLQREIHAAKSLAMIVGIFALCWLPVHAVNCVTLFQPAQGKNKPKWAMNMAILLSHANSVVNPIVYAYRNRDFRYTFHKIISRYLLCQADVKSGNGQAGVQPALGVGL
Description: Agonist activity at human Adenosine A2B receptor expressed in yeast cells coexpressed with chimeric GPA1/Galphas after 16 hrs by beta-galactosidase reporter gene assay relative to NECA. The experiment is classed as cell-based. An outline of the steps: (§1)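 Yeast (Δfar1, FUS1-lacZ) express A2BR from the GAPDH promoter alongside Gpa1p/Gαs chimera. The OD600 is 0.02 and compound is added in 1% v/v DMSO for 16 h at 30°C. β-Galactosidase is read with ONPG at OD430, normalised as (OD430−OD620)/OD620. […] Three-parameter logistic fit gives EC50 and Emax. Data are from 5-8 independent experiments.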

For experiment [6], the target named is T4, Adenosine receptor A2b (Homo sapiens). The experiment can be described thus: Binding affinity to human Adenosine A2B receptor expressed in yeast cells coexpressed with GPA1/Galphas. The experiment is classed as cell-based. An outline of the steps: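 pKA is derived by non-linear regression of the operational model of agonism applied to 16 h yeast FUS1-lacZ concentration-response data, with A2BR coupled to the GPA1/Gαs chimera.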

A further experiment concerns the target T5, Adenosine receptor A3 (Homo sapiens, UniProt P0DMS8).
T5 sequence (P0DMS8 whole entry): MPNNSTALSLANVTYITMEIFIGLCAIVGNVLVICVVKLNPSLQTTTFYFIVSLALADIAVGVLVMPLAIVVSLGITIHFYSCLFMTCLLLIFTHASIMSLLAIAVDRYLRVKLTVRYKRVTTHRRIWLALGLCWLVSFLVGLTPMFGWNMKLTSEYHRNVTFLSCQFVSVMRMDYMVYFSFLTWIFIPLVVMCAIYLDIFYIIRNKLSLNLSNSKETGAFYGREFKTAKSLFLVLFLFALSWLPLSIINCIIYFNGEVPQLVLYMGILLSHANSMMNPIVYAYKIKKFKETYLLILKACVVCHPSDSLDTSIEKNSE
Description: (§2) Agonist activity at human Adenosine A3 receptor transfected in CHO-K1 cells assessed as inhibition of forskolin-stimulated cAMP production after 30 mins by multimode microplate reader analysis. The format is functional, cell-based. An outline of the steps:
(§3)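 CHO-K1 cells are transiently transfected with receptor (2 µg DNA, FuGene 6) and harvested at 48 h. They are co-incubated with 10 µM forskolin and ligand (10 pM to 1 µM) for 30 min at room temperature. cAMP is measured by LANCE kit. Data are expressed as % of the 10 µM forskolin response.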

Experiment [7] deals with T1, Adenosine receptor A2a. The experiment can be described thus: Agonist activity at human Adenosine A2A receptor expressed in yeast cells coexpressed with chimeric GPA1/Galphas after 16 hrs by beta-galactosidase reporter gene assay. The format is cell-based.
Experiment [8] concerns the target T6, Adenosine receptor A3 (Homo sapiens) (UniProt P0DMS8).
T6 sequence (whole entry): T5 sequence (P0DMS8 whole entry)
Description: Agonist activity at human Adenosine A3 receptor transfected in CHO-K1 cells assessed as inhibition of forskolin-stimulated cAMP production after 30 mins by multimode microplate reader analysis relative to total forskolin. The format is functional, cell-based. Details: concentration or dose not given beside the values. In outline: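 CHO-K1 cells are transiently transfected with receptor (2 µg DNA, FuGene 6) and harvested at 48 h. Cells are resuspended in PBS with 0.1% BSA and 25 µM rolipram, at 2500 cells/well. They are co-incubated with 10 µM forskolin and ligand (10 pM to 1 µM) for 30 min at room temperature. cAMP is measured by LANCE kit. Data are expressed as % of the 10 µM forskolin response.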

The target in experiment [9] is T3, Adenosine receptor A1 (Homo sapiens). This is another data set of the same source.
Experiment [10] addresses T4, Adenosine receptor A2b (Homo sapiens). The experiment can be described thus: Agonist activity at human Adenosine A2B receptor expressed in yeast cells coexpressed with chimeric GPA1/Galphas after 16 hrs by beta-galactosidase reporter gene assay. The experiment is classed as cell-based. In outline:
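Yeast (Δfar1, FUS1-lacZ) express A2BR from the GAPDH promoter alongside Gpa1p/Gαs chimera. The OD600 is 0.02 and compound is added in 1% v/v DMSO for 16 h at 30°C. β-Galactosidase is read with ONPG at OD430, normalised as (OD430−OD620)/OD620. Three-parameter logistic fit gives EC50 and Emax. Data are from 5-8 independent experiments.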

For experiment [11] the target is unchanged. Description: Agonist activity at human Adenosine A2B receptor expressed in yeast cells coexpressed with chimeric GPA1/Galphas at 100 µM after 16 hrs by beta-galactosidase reporter gene assay. The experiment is classed as cell-based. In outline:
as §1

In experiment [12] the target is T1, Adenosine receptor A2a. Description: Agonist activity at human Adenosine A2A receptor expressed in yeast cells coexpressed with chimeric GPA1/Galphas at 100 uM after 16 hrs by beta-galactosidase reporter gene assay. The experiment is classed as cell-based. In outline:
(§4)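 Human receptor expressed from GAPDH promoter (p426-GPD) in Δfar1 FUS1-lacZ yeast with Gpa1p(1-467) carrying the 5 C-terminal Gα residues. Cells are grown overnight in SD-URA at 30°C, diluted 1:10 and grown 8 h. They are set to OD600 0.02 and given compound at 1% v/v DMSO for 16 h at 30°C. A2A strain is grown in SD-URA-HIS, with 5 mM 3-amino-triazole in treatment media. Read-out: ONPG, (OD430−OD620)/OD620.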

Experiment [13] concerns the target T3, Adenosine receptor A1 (Homo sapiens). The experiment can be described thus: Agonist activity at human Adenosine A1 receptor expressed in yeast cells coexpressed with chimeric GPA1/Galphai1 at 100 uM after 16 hrs by beta galactosidase reporter gene assay. The experiment is classed as cell-based. An outline of the steps:
as §4

The target in experiment [14] is T6, Adenosine receptor A3 (Homo sapiens). The experiment is described as §2. The format is functional, cell-based. An outline of the steps:
as §3

The target of experiment [15] is T4, Adenosine receptor A2b (Homo sapiens).
The target in experiment [16] is T1, Adenosine receptor A2a. The source holds these as a separate data set.

For orientation: EC50 means the midpoint of the concentration-response curve. For orientation: IC50 means the point on the concentration scale where inhibition reaches its midpoint. The term Emax denotes the greatest response seen or fitted, relative to the assay's reference.

The source made the active and inactive calls. The calls are words filed in the database; no cut-off is given here.

T1 sequence (P29274 whole entry): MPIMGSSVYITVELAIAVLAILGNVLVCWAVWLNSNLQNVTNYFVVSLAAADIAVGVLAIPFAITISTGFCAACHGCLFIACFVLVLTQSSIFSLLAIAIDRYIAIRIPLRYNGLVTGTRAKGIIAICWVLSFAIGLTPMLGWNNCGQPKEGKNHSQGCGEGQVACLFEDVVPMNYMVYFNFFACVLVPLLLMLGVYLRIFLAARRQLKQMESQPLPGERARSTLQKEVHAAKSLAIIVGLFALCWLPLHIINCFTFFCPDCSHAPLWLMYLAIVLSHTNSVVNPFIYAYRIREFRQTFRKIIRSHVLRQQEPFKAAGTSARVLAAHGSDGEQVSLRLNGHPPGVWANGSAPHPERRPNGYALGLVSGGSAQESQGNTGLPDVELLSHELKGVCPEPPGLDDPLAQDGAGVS

As for `CCNC(=O)[C@H]1O[C@@H](n2cnc3c(NC45CC6CC(CC(O)(C6)C4)C5)ncnc32)[C@H](O)[C@@H]1O`, the pKA entry (at Adenosine receptor A2a [1]; in experiment [6]) was “inactive” each time. Further, on Adenosine receptor A1 [2], the response was half-maximal at 100000 nM (EC50). Further, the IC50 is 37.2 nM on Adenosine receptor A1 [3] and 79.4 nM on Adenosine receptor A3. The compound also gave a log(activity) in experiment [4] of 1. Further, the Emax entry in experiment [5] is “inactive”. Further, the pEC50 result (at Adenosine receptor A2a [7]; in experiment [10]) was “inactive” throughout. Moreover, the Activity in experiment [8] is -32.7%. Further, the pKA in experiment [9] was found to be 3.5.
Take `CN1[C@@H]2CCC[C@H]1C[C@@H](Nc1ncnc3c1ncn3[C@@H]1O[C@H](CO)[C@@H](O)[C@H]1O)C2`: the pKA entry (at Adenosine receptor A2a [1]; in experiment [6]; in experiment [9]) was “inactive” throughout. For the same compound, the result (in [11]; at Adenosine receptor A2a [12]) was inactive.
`CCNC(=O)[C@H]1O[C@@H](n2cnc3c(N4[C@@H]5CCC[C@H]4C[C@H](N(C)C)C5)ncnc32)[C@H](O)[C@@H]1O`: the pKA result (at Adenosine receptor A2a [1]; in [6]; in experiment [9]) was “inactive” each time. In addition, the result (in experiment [13]; in [11]; on Adenosine receptor A2a [12]) was inactive.
Regarding `CCNC(=O)[C@H]1O[C@@H](n2cnc3c(N[C@H]4C[C@H]5CCC[C@@H](C4)N5C)ncnc32)[C@H](O)[C@@H]1O`, the pKA entry (on Adenosine receptor A2a [1]; in experiment [6]; in experiment [9]) was “inactive” throughout. In addition, the outcome (in experiment [11]; on Adenosine receptor A2a [12]) was inactive.
For `CCNC(=O)[C@H]1O[C@@H](n2cnc3c(NC4C5CC6CC(C5)CC4C6)ncnc32)[C@H](O)[C@@H]1O` (stereo not given in full), the pKA entry (at Adenosine receptor A2a [1]; in experiment [6]) was “inactive” in each case. Also, on Adenosine receptor A1 [2], the EC50 was 15800 nM. For the same compound, the IC50 on Adenosine receptor A1 [3] was 0.398 nM. Also, the log(activity) in [4] came to 2.4. Also, in experiment [5], the Emax entry was “inactive”. The pIC50 entry in experiment [14] was “inactive”. Also, the pEC50 result (at Adenosine receptor A2a [7]; in experiment [10]) was “inactive” each time. In addition, the result in experiment [8] was inactive. In [9], this compound had a pKA of 2.4.
Take `OC[C@H]1O[C@@H](n2cnc3c(N[C@@H]4CCC[C@H]4OCc4ccccc4)ncnc32)[C@H](O)[C@@H]1O`: the pKA entry (on Adenosine receptor A2a [1]; in [6]) was “inactive” throughout. For the same compound, the Emax entry in experiment [5] was “inactive”. For the same compound, the result in experiment [8] was inactive. In [9], this compound came in with a pKA of 4.9.
In turn, `Nc1ncnc2c1ncn2[C@@H]1O[C@H](CO)[C@@H](O)[C@H]1O` registered an Emax in [5] of 70.4%. In [6], this compound showed a pKA of 3.8.
Take `CN1[C@@H]2CCC[C@H]1C[C@@H](Nc1ncnc3c1ncn3[C@@H]1O[C@H](CSc3ccccc3F)[C@@H](O)[C@H]1O)C2`: the pKA entry (on Adenosine receptor A2a [1]; in experiment [6]; in [9]) was “inactive” in each case. The outcome (in experiment [13]; in experiment [11]; on Adenosine receptor A2a [12]) was inactive.
`O[C@@H]1[C@H](O)[C@@H](CSc2ccccc2F)O[C@H]1n1cnc2c(NC34CC5CC(CC(C5)C3)C4)ncnc21`: the result in experiment [13] and in experiment [11] was inactive. Also, the pKA entry in [6] and in experiment [9] was “inactive” throughout.
For `CCNC(=O)[C@H]1O[C@@H](n2cnc3c(N)nc(NCCc4ccc(CCC(=O)O)cc4)nc32)[C@H](O)[C@@H]1O`, the Emax in experiment [5] amounted to 59.1%. Further, the pKA is 3.4 in experiment [6] and 2.1 in [9].
On to `OC[C@H]1O[C@@H](n2cnc3c(NC4CCCC4)nc(Cl)nc32)[C@H](O)[C@@H]1O`, for which the pKA came out at 4.7 at Adenosine receptor A2a [1] and 4.4 in experiment [6]. In addition, the log(activity) is 3.5 in experiment [15], 0.6 in experiment [4] and -0.1 on Adenosine receptor A2a [16]. In [5], this compound returned an Emax of 30.6%. The Activity in [8] is -46.6%.
Turning to `OC[C@H]1O[C@@H](n2cnc3c(N[C@@H]4CCC[C@H]4O)ncnc32)[C@H](O)[C@@H]1O`, the pKA result (at Adenosine receptor A2a [1]; in experiment [6]) was “inactive” throughout. On Adenosine receptor A1 [2], the EC50 was 631 nM. Moreover, the IC50 at Adenosine receptor A1 [3] is 4.37 nM; on Adenosine receptor A3, 27.5 nM. The compound also gave a log(activity) in [4] of 0.7. Further, the Emax entry in experiment [5] is “inactive”. The pEC50 result (on Adenosine receptor A2a [7]; in experiment [10]) was “inactive” throughout. In addition, the Activity in experiment [8] is -35.1%. Also, the pKA in [9] turned out to be 5.5.
`CCNC(=O)[C@H]1O[C@@H](n2cnc3c(N)ncnc32)[C@H](O)[C@@H]1O`: the pKA worked out at 4.2 in experiment [6] and 4.4 in [9]. Also, the Activity in [8] is -44.1%.
Take `CCNC(=O)[C@H]1O[C@@H](n2cnc3c(N4[C@@H]5CCC[C@H]4C[C@H](N)C5)ncnc32)[C@H](O)[C@@H]1O`: the pKA result (at Adenosine receptor A2a [1]; in experiment [6]; in experiment [9]) was “inactive” each time. Further, the result (in experiment [13]; in [11]; at Adenosine receptor A2a [12]) was inactive.
